Measured values pooled from the literature.
Each line is one published result; the experiments were not run side by side.

SMILES | tested on | test | system | setting | endpoint | result
Cc1cc(C)nc(Nc2ncc(C(=O)NCCc3c(C)[nH]c4ccccc34)cn2)c1 |  | metabolic stability | dog, liver microsomes | 1 µM | half-life | 10 min
O=C1N=C(N2CCCCN2)S/C1=C\c1ccc(F)cc1OC(=O)N1CCCC1 |  | general toxicity | Sprague-Dawley rat | oral, multiple doses | NOAEL | 2000 mg/kg/day
O=C1Nc2c(C(F)(F)F)cccc2[C@@]1(c1ccc(O)cc1)c1ccc(OC(F)(F)F)cc1 |  | general toxicity | Sprague-Dawley rat | intravenous | MTD | 10 to 20 mg/kg
CCC[C@@](N)(CO)CCc1ccc(OCCCCCC(C)C)cc1 |  |  | dog, plasma | intravenous, 0.25 mg/kg | C0 | 36 nM
Cc1cc(NC2CCN(C(=O)OC3CCN(C(=O)/C=C/CN(C)C)C3)CC2)n2ncc(C(C)C)c2n1 (stereo not shown) |  | general toxicity | rat | oral, multiple doses, once daily | MTD | 6 mg/kg
O=C(Nc1ncc([N+](=O)[O-])s1)c1ccccc1O | RPE | cell growth or viability |  | 48 h | CC50 | ≥ 30 µM
O=c1c(O[C@@H]2O[C@H](CO)[C@@H](O)[C@H](O)[C@H]2O)c(-c2ccc(O)cc2)oc2cc(O)cc(O)c12 | WI-38 | cell growth or viability, WST-1 |  |  | IC50 | 113 µM
O=[N+]([O-])c1ccc(Oc2cccc3cccnc23)c([N+](=O)[O-])c1 | WI-38 | cell growth or viability, MTT |  | 48 h | CC50 | 243 µM
COc1c2ccoc2cc2oc(=O)ccc12 | WI-38 | cell growth or viability, WST-1 |  | 48 h | IC50 | 86.3 µM
O=C(O)c1cn(Cc2ccc(F)cc2)c2ccccc12 | UDP-glucuronosyltransferase 1A10 (UGT1A10, Homo sapiens, UniProt Q9HAW8) | enzyme activity, substrate |  |  | Km | 38 µM
N=c1c2c(-c3ccccc3)c(-c3ccccc3)n(Cc3ccccc3)c2ncn1[C@H]1CC[C@H](O)CC1 |  |  | male cynomolgus monkey, plasma | intravenous, 0.5 mg/kg, single dose | clearance | 0.6 mL/min/kg
C#C[C@]1(CO)O[C@@H](n2cnc3c(N)nc(F)nc32)C[C@@H]1O |  | general toxicity | rat | oral, multiple doses | NOAEL | ≥ 50 mg/kg/day
Cc1nc2ccccc2n(-c2ccc([N+](=O)[O-])cc2[N+](=O)[O-])c1=O | WI-38 | cell growth or viability, MTT |  | 48 h | CC50 | 61.2 µM
